Experimental data gathered from unrelated publications.
Protocols differ between the studies behind these lines.
FGFR1: Fibroblast growth factor receptor 1 (FGFR1, Homo sapiens, UniProt P11362)

SMILES	target	assay	setting	endpoint	result
COCc1c(-c2cc3cc(C)cc(OC)c3s2)c2c(N)ncnn2c1CN1CCNC(=O)C1	FGFR1	cell-free assay, competition with immobilised ligand	1 µM	inhibition	98%
COc1cc(Nc2ncc(F)c(Nc3ccc4c(n3)NC(=O)C(C)(C)O4)n2)cc(OC)c1OC	FGFR1	binding, competition with immobilised ligand	10 µM	inhibition	100%
Nc1ncc(-c2nc(N3CCOCC3)nc(N3CCOCC3)n2)c(C(F)F)n1	FGFR1	cell-free assay, competition with immobilised ligand	10 µM	remaining binding	94%
N#CC1(c2ccccn2)CCN(Cc2cc(C(=O)O)c(=O)n3ccccc23)CC1	FGFR1	cell-free assay, competition with immobilised ligand	1 µM	remaining binding	98%
CC(C)(C)c1cc(C=C(C#N)C#N)cc(Br)c1O	FGFR1	enzyme activity, inhibitor	0.5 µM	remaining activity	95.9%
Cn1cc(-c2cc(F)cc(N3CCn4c(cc5c4CCCC5)C3=O)c2CO)cc(Nc2ccc(N3CCN(C4COC4)CC3)cn2)c1=O	FGFR1	enzyme activity, inhibitor	0.1 µM	inhibition	9%
O=c1[nH]c2ccccc2n1C1CCN(Cc2ccc(-c3[nH]c4cc5ncnc5cc4nc3-c3ccccc3)cc2)CC1	FGFR1	cell-free assay	0.5 µM	remaining signal	102%
Cn1cc(-c2cccc(N3CCc4c(sc5c4CC(C)(C)C5)C3=O)c2CO)cc(Nc2ccncn2)c1=O	FGFR1	enzyme activity, inhibitor	1 µM	inhibition	9%
C#Cc1n[nH]c2c(-c3cn([C@@H](C)c4ccccn4)c(=O)[nH]c3=O)cc(F)cc12	Fibroblast growth factor receptor 1 (FGFR1, Homo sapiens, UniProt P11362, V561M)	enzyme activity, inhibitor	0.1 µM	inhibition	-4.4%
Cn1cncc1[C@](O)(COc1ccc(C#N)cc1-c1ccc(OC(F)(F)F)cc1)c1ccc(C#N)cc1	FGFR1	cell-free assay, competition with immobilised ligand	1 µM	remaining binding	62%
C#Cc1n[nH]c2c(-c3cn([C@@H](C)c4ccccc4)c(=O)[nH]c3=O)cc(F)cc12	FGFR1	enzyme activity, inhibitor	0.1 µM	inhibition	2.9%
Cc1nn(C)cc1-c1nc2c(N3CCN(Cc4ccc(Cl)cc4)CC3)c(Cl)cnc2[nH]1	FGFR1	binding, competition with immobilised ligand	1 µM	remaining binding	62%
COc1ncccc1-c1cnn2ccc(N3CCN(C(=O)OC(C)C)CC3)nc12	FGFR1	binding, competition with immobilised ligand	1 µM	remaining binding	88%
